Measurements as given in ChEMBL document CHEMBL1122777, “Effect of tellurium position on the myocardial uptake of radioiodinated 18-iodotellura-17-octadecenoic acid analogues” (1984).

Tests used:
Rattus norvegicus [1] = assay: Heart uptake after 60 min was determined in female Fischer rats after [125I]-labeled compound complexed with bovine serum albumin was injected intravenously; assay type: functional
In short: (§1)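 Female Fischer 344 rats (fed ad libitum) under ether anaesthesia received the ¹²⁵I fatty acid in a lateral tail vein. Dose was ~3.8–4.8 μCi per rat (sp act ~125–240 mCi/mmol), given in 0.5 mL 6% bovine albumin (final ethanol 10%) after filtration. Four rats per time point were used. Tissue radioactivity is % injected dose/g, mean with range, calculated against standards of the injected solution.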

Rattus norvegicus [2] = assay: Heart uptake after 120 min was determined in female Fischer rats after [125I]-labeled compound complexed with bovine serum albumin was injected intravenously; assay type: functional; in short: as §1
Rattus norvegicus [3] = assay: Heart uptake after 240 min was determined in female Fischer rats after [125I]-labeled compound complexed with bovine serum albumin was injected intravenously; assay type: functional; in short: as §1
Rattus norvegicus [4] = assay: Heart uptake after 30 min was determined in female Fischer rats after [125I]-labeled compound complexed with bovine serum albumin was injected intravenously; assay type: functional; in short: as §1
Rattus norvegicus [5] = assay: Heart uptake after 5 min was determined in female Fischer rats after [125I]-labeled compound complexed with bovine serum albumin was injected intravenously; assay type: functional; in short: as §1
[6] = Ratio of heart to blood uptake after 120 min was determined in female Fischer rats after [125I]-labeled compound complexed with bovine serum albumin was injected intravenously; assay type: functional
In short: (§2)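 Female Fischer 344 rats (food and water ad libitum) given the 125I-labelled fatty acid in 6% bovine albumin with 10% final ethanol, filtered, 0.5 mL into a lateral tail vein under ether anaesthesia. Four rats per time point. Tissue activity expressed as % injected dose/g against assayed injectate standards. Mean heart/tissue ratios were calculated from mean %ID/g values.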

[7] = Ratio of heart to blood uptake after 240 min was determined in female Fischer rats after [125I]-labeled compound complexed with bovine serum albumin was injected intravenously; assay type: functional; in short: as §2
[8] = Ratio of heart to blood uptake after 30 min was determined in female Fischer rats after [125I]-labeled compound complexed with bovine serum albumin was injected intravenously; assay type: functional; in short: as §2
[9] = Ratio of heart to blood uptake after 5 min was determined in female Fischer rats after [125I]-labeled compound complexed with bovine serum albumin was injected intravenously; assay type: functional; in short: as §2
[10] = Ratio of heart to blood uptake after 60 min was determined in female Fischer rats after [125I]-labeled compound complexed with bovine serum albumin was injected intravenously; assay type: functional; in short: as §2
[11] = Ratio of heart to kidneys uptake after 120 min was determined in female Fischer rats after [125I]-labeled compound complexed with bovine serum albumin was injected intravenously; assay type: functional, Heart/Kidney; in short: as §2
[12] = Ratio of heart to kidneys uptake after 240 min was determined in female Fischer rats after [125I]-labeled compound complexed with bovine serum albumin was injected intravenously; assay type: functional, Heart/Kidney; in short: as §2
[13] = Ratio of heart to kidneys uptake after 30 min was determined in female Fischer rats after [125I]-labeled compound complexed with bovine serum albumin was injected intravenously; assay type: functional, Heart/Kidney; in short: as §2
[14] = Ratio of heart to kidneys uptake after 5 min was determined in female Fischer rats after [125I]-labeled compound complexed with bovine serum albumin was injected intravenously; assay type: functional, Heart/Kidney; in short: as §2
[15] = Ratio of heart to kidneys uptake after 60 min was determined in female Fischer rats after [125I]-labeled compound complexed with bovine serum albumin was injected intravenously; assay type: functional, Heart/Kidney; in short: as §2
[16] = Ratio of heart to liver uptake after 120 min was determined in female Fischer rats after [125I]-labeled compound complexed with bovine serum albumin was injected intravenously; assay type: functional; in short: as §2
[17] = Ratio of heart to liver uptake after 5 min was determined in female Fischer rats after [125I]-labeled compound complexed with bovine serum albumin was injected intravenously; assay type: functional; in short: as §2
[18] = Ratio of heart to liver uptake after 60 min was determined in female Fischer rats after [125I]-labeled compound complexed with bovine serum albumin was injected intravenously; assay type: functional; in short: as §2
[19] = Ratio of heart to liver uptake after 240 min was determined in female Fischer rats after [125I]-labeled compound complexed with bovine serum albumin was injected intravenously; assay type: functional; in short: as §2
[20] = Ratio of heart to lungs uptake after 120 min was determined in female Fischer rats after [125I]-labeled compound complexed with bovine serum albumin was injected intravenously; assay type: functional; in short: as §2
[21] = Ratio of heart to lungs uptake after 240 min was determined in female Fischer rats after [125I]-labeled compound complexed with bovine serum albumin was injected intravenously; assay type: functional; in short: as §2
[22] = Ratio of heart to lungs uptake after 30 min was determined in female Fischer rats after [125I]-labeled compound complexed with bovine serum albumin was injected intravenously; assay type: functional; in short: as §2
[23] = Ratio of heart to lungs uptake after 5 min was determined in female Fischer rats after [125I]-labeled compound complexed with bovine serum albumin was injected intravenously; assay type: functional; in short: as §2
[24] = Ratio of heart to lungs uptake after 60 min was determined in female Fischer rats after [125I]-labeled compound complexed with bovine serum albumin was injected intravenously; assay type: functional; in short: as §2
[25] = Ratio of heart to liver uptake after 30 min was determined in female Fischer rats after [125I]-labeled compound complexed with bovine serum albumin was injected intravenously; assay type: functional; in short: as §2
Rattus norvegicus [26] = assay: Liver uptake after 1d was determined in female Fischer rats after [125I]-labeled compound complexed with bovine serum albumin was injected intravenously; assay type: functional; in short: as §1
Rattus norvegicus [27] = assay: Liver uptake after 30 min was determined in female Fischer rats after [125I]-labeled compound complexed with bovine serum albumin was injected intravenously; assay type: functional; in short: as §1
Rattus norvegicus [28] = assay: Liver uptake after 4 hr was determined in female Fischer rats after [125I]-labeled compound complexed with bovine serum albumin was injected intravenously; assay type: functional; in short: as §1
Rattus norvegicus [29] = assay: Liver uptake after 5 min was determined in female Fischer rats after [125I]-labeled compound complexed with bovine serum albumin was injected intravenously; assay type: functional; in short: as §1
Rattus norvegicus [30] = assay: Liver uptake after 60 min was determined in female Fischer rats after [125I]-labeled compound complexed with bovine serum albumin was injected intravenously; assay type: functional; in short: as §1
Rattus norvegicus [31] = assay: Uptake in lungs after 1 day was determined in female Fischer rats after [125I]-labeled compound complexed with bovine serum albumin was injected intravenously; assay type: functional
In short: (§3)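 Female Fischer 344 rats with free access to food and water. The 125I-labelled fatty acid (~3.8–4.8 μCi; sp act. ~125–240 mCi/mmol) was complexed with 6% bovine serum albumin (10% final ethanol), filtered, and 0.5 mL was injected via a lateral tail vein under ether anaesthesia. Four rats per time point. Values are mean % injected dose/g, calculated against injectate standards. Thyroid weight was taken as 7.5 mg/100 g body weight.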

Rattus norvegicus [32] = assay: Uptake in lungs after 30 min was determined in female Fischer rats after [125I]-labeled compound complexed with bovine serum albumin was injected intravenously; assay type: functional; in short: as §3
Rattus norvegicus [33] = assay: Uptake in lungs after 4 hr was determined in female Fischer rats after [125I]-labeled compound complexed with bovine serum albumin was injected intravenously; assay type: functional; in short: as §3
Rattus norvegicus [34] = assay: Uptake in lungs after 5 min was determined in female Fischer rats after [125I]-labeled compound complexed with bovine serum albumin was injected intravenously; assay type: functional; in short: as §3
Rattus norvegicus [35] = assay: Uptake in lungs after 60 min was determined in female Fischer rats after [125I]-labeled compound complexed with bovine serum albumin was injected intravenously; assay type: functional; in short: as §3
Rattus norvegicus [36] = assay: Thyroid uptake after 5 min was determined in female Fischer rats after [125I]-labeled compound complexed with bovine serum albumin was injected intravenously; assay type: functional; in short: as §3
Rattus norvegicus [37] = assay: Kidney uptake after 5 min was determined in female Fischer rats after [125I]-labeled compound complexed with bovine serum albumin was injected intravenously; assay type: functional; in short: as §1
Rattus norvegicus [38] = assay: Blood uptake after 1d was determined in female Fischer rats after [125I]-labeled compound complexed with bovine serum albumin was injected intravenously; assay type: functional; in short: as §1
Rattus norvegicus [39] = assay: Blood uptake after 30 min was determined in female Fischer rats after [125I]-labeled compound complexed with bovine serum albumin was injected intravenously; assay type: functional; in short: as §1
Rattus norvegicus [40] = assay: Blood uptake after 4 hr was determined in female Fischer rats after [125I]-labeled compound complexed with bovine serum albumin was injected intravenously; assay type: functional; in short: as §1
Rattus norvegicus [41] = assay: Blood uptake after 5 min was determined in female Fischer rats after [125I]-labeled compound complexed with bovine serum albumin was injected intravenously; assay type: functional; in short: as §1
Rattus norvegicus [42] = assay: Blood uptake after 60 min was determined in female Fischer rats after [125I]-labeled compound complexed with bovine serum albumin was injected intravenously; assay type: functional; in short: as §1
Rattus norvegicus [43] = assay: Heart uptake after 1d was determined in female Fischer rats after [125I]-labeled compound complexed with bovine serum albumin was injected intravenously; assay type: functional; in short: as §1
Rattus norvegicus [44] = assay: Heart uptake after 4 hr was determined in female Fischer rats after [125I]-labeled compound complexed with bovine serum albumin was injected intravenously; assay type: functional; in short: as §1

Compound `O=C(O)CCCCC[Te]CCCCCCCCC/C=C/I` has an Injected dose/g (Rattus norvegicus [1]) of 2.96%, an Injected dose/g (Rattus norvegicus [2]) of 2.86% and an Injected dose/g (Rattus norvegicus [3]) of 2.37%. For the same compound, the Injected dose/g (Rattus norvegicus [4]) was 2.78%, the Injected dose/g (Rattus norvegicus [5]) was 3.47% and the Ratio [6] was 12. The Ratio [7] was 8, the Ratio [8] was 13 and the Ratio [9] was 13. The Ratio [10] was 13, the Ratio [11] was 3.3 and the Ratio [12] was 3.1. The Ratio [13] was 3.1, the Ratio [14] was 3.3 and the Ratio [15] was 3.1. The Ratio [16] was 0.59, the Ratio [17] was 0.56 and the Ratio [18] was 0.55. It also gave a Ratio [19] of 0.54, a Ratio [20] of 2.9 and a Ratio [21] of 2.8. It also gave a Ratio [22] of 2.9, a Ratio [23] of 2.7 and a Ratio [24] of 2.9. For the same compound, the Ratio [25] was 0.49.

In the case of `O=C(O)CCCCCCCCCCC[Te]CCC/C=C/I`, the Injected dose/g (Rattus norvegicus [1]) is reported as 1.81%, the Injected dose/g (Rattus norvegicus [2]) is reported as 1.03% and the Injected dose/g (Rattus norvegicus [3]) is reported as 0.76%. It also gave an Injected dose/g (Rattus norvegicus [4]) of 1.52%, an Injected dose/g (Rattus norvegicus [5]) of 1.46% and a Ratio [6] of 1.5. It also gave a Ratio [7] of 1.2, a Ratio [8] of 2.5 and a Ratio [9] of 8. It also gave a Ratio [10] of 2.6, a Ratio [11] of 1.1 and a Ratio [12] of 1.9. The Ratio [13] was 1.5, the Ratio [14] was 1.5 and the Ratio [15] was 1.6. For the same compound, the Ratio [16] was 0.42, the Ratio [17] was 0.17 and the Ratio [18] was 0.41. For the same compound, the Ratio [19] was 0.39, the Ratio [20] was 1.3 and the Ratio [21] was 1.1. It also gave a Ratio [22] of 1.7, a Ratio [23] of 1.6 and a Ratio [24] of 1.6. For the same compound, the Ratio [25] was 0.29.

With `O=C(O)CCC[Te]CCCCCCCCCCC/C=C/I` the Injected dose/g (Rattus norvegicus [26]) was 3.64%, the Injected dose/g (Rattus norvegicus [27]) was 5.53% and the Injected dose/g (Rattus norvegicus [28]) was 4.76%. The Injected dose/g (Rattus norvegicus [29]) was 6.56%, the Injected dose/g (Rattus norvegicus [30]) was 7.33% and the Injected dose/g (Rattus norvegicus [31]) was 0.71%. It also gave an Injected dose/g (Rattus norvegicus [32]) of 1.54%, an Injected dose/g (Rattus norvegicus [33]) of 0.92% and an Injected dose/g (Rattus norvegicus [34]) of 1.47%. For the same compound, the Injected dose/g (Rattus norvegicus [35]) was 1.16%, the Injected dose/g (Rattus norvegicus [36]) was 6.03% and the Injected dose/g (Rattus norvegicus [1]) was 4.33%. It also gave an Injected dose/g (Rattus norvegicus [37]) of 1.02%, an Injected dose/g (Rattus norvegicus [38]) of 0.18% and an Injected dose/g (Rattus norvegicus [39]) of 0.16%. The Injected dose/g (Rattus norvegicus [40]) was 0.19%, the Injected dose/g (Rattus norvegicus [41]) was 0.11% and the Injected dose/g (Rattus norvegicus [42]) was 0.19%. For the same compound, the Injected dose/g (Rattus norvegicus [43]) was 3.96%, the Injected dose/g (Rattus norvegicus [4]) was 4.64% and the Injected dose/g (Rattus norvegicus [5]) was 3.99%. It also gave a Ratio [6] of 20, a Ratio [7] of 18 and a Ratio [8] of 30. The Ratio [9] was 37, the Ratio [10] was 23 and the Ratio [11] was 4. It also gave a Ratio [12] of 4.3, a Ratio [13] of 4.6 and a Ratio [14] of 3.9. For the same compound, the Ratio [15] was 3.7, the Ratio [16] was 0.74 and the Ratio [17] was 0.6. The Ratio [18] was 0.59, the Ratio [19] was 0.75 and the Ratio [20] was 3.6. For the same compound, the Ratio [21] was 3.9, the Ratio [22] was 3 and the Ratio [23] was 2.7. It also gave a Ratio [24] of 3.7, a Ratio [25] of 0.84 and an Injected dose/g (Rattus norvegicus [44]) of 3.57%.
